# Starred links: 1 amine or outer side, 2 acyl side, 3 side chain; linkers in the order of their positions; H or OH if unused. Non-standard residues stand in square brackets, D forms with d. Residues, ends and D or L forms follow the SMILES beside them. *: point of attachment. X1 = CC(C)C[C@H](N[*:1])[C@@H](O)C[C@H](C(=O)[*:2])C(C)C; Boc = CC(C)(C)OC(=O)*
# Tests used:
# Renin [1] = target: T1, Renin (Homo sapiens, UniProt P00797); experiment: In vitro for inhibitory activity against human renin
# T1 sequence (P00797 whole entry): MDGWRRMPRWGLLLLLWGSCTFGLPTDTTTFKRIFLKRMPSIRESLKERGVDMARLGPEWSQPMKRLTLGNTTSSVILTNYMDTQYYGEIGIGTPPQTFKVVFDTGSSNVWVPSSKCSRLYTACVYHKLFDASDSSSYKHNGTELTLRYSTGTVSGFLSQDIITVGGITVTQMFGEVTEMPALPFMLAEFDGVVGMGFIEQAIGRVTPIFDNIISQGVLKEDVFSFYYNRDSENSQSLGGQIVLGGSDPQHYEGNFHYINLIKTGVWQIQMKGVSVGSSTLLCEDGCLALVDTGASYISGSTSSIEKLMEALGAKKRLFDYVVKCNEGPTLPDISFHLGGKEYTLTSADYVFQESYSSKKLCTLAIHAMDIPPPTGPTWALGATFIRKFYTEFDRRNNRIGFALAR
# In short: (§1)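 Endogenous renin and angiotensinogen in human EDTA plasma; incubation mixture of 76 mM maleate pH 5.5, 7.2 mM EDTA, 1% DMSO, 8.3 mM 8-hydroxyquinoline; 2 h at 37 °C, then on ice; angiotensin I measured by radioimmunoassay. At least three inhibitor concentrations bracketing the IC50; IC50 calculated from percent inhibition.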
# Cathepsin D = target: T2, Cathepsin D (Bos taurus, UniProt P80209); experiment: In vitro inhibitory activity against bovine Cathepsin D
# T2 sequence (P80209 whole entry): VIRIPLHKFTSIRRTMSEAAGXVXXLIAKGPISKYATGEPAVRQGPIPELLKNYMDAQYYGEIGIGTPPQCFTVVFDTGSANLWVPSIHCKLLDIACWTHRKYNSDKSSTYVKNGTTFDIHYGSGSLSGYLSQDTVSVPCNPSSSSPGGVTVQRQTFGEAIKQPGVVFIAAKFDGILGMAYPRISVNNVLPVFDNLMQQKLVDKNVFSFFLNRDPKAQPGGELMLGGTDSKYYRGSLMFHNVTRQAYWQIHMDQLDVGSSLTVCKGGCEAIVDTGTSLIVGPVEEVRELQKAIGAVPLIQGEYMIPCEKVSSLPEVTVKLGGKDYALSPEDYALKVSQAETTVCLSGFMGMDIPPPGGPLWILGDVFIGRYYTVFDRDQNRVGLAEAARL
# In short: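 Bovine cathepsin D (100 munits) acting on hemoglobin at pH 3.2, 20 min, 37 °C. TCA-soluble peptides released were read by absorbance at 280 nm; IC50 taken as the concentration giving 50% inhibition of peptide liberation.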
# Pepsin A = Pepsin A (Sus scrofa, UniProt P00791); experiment: In vitro inhibitory activity against porcine Pepsin.
# In short: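 Porcine pepsin (20 units) digesting hemoglobin at pH 1.8, 10 min, 35.5 °C. Released TCA-soluble peptides measured at 280 nm; IC50 is the concentration halving peptide liberation.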
# [2] = Partition coefficient (logP); type: physicochemical; settings: octanol/water
# In short: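 Octanol/water partition coefficient measured at pH 7.4.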
# [3] = Plasma renin activity change in salt depleted cynomolgus monkeys after 180 minutes, administration of the compound.; type: functional, Cercopithecidae
# In short: (§2)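 Cynomolgus monkeys salt-depleted with furosemide 2 mg/kg im daily from 4 days before the experiment; haloperidol 0.3 mg/kg im for sedation on the test day. Conscious chair-restrained animals; systolic pressure by tail-cuff every 5 min, stabilized before dosing. Single oral 30 mg/kg dose, n = 4; PRA from blood samples. Change from T = 0 baseline, mean ± SE.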
# [4] = Plasma renin activity change in salt depleted cynomolgus monkeys.; type: functional, Cercopithecidae; in short: as §2
# Renin [5] = target: T1, Renin; experiment: Compound was tested in vitro for inhibitory activity against human renin; in short: as §1
# [6] = Systolic blood pressure change in salt depleted cynomolgus monkeys.; type: functional, Cercopithecidae; in short: as §2
# [7] = Duration of Systolic blood pressure decrease in salt depleted cynomolgus monkeys.; type: functional, Cercopithecidae; in short: as §2
# Renin [8] = target: T1, Renin; experiment: The compound was tested in vitro for inhibitory activity against human renin; in short: as §1
# Chain of Pepsin A (P00791 whole entry): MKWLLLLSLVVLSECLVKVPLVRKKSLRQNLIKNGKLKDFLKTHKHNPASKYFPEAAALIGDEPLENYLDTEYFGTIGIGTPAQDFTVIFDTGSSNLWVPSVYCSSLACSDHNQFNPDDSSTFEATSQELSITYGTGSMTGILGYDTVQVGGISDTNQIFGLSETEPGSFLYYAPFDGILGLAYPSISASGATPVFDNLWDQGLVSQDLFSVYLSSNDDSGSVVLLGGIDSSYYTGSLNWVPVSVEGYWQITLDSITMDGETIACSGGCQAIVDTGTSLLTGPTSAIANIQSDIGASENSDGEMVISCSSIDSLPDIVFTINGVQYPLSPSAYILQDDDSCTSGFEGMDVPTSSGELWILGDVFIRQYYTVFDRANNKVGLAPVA
IC50 (Renin [1]),IC50 (Cathepsin D),IC50 (Pepsin A),Compound,also measured
0.00053 µM,0.028 µM,0.95 µM,CC[C@H](C)[C@H](NC(=O)C[C@H](O)[C@H](CC1CCCCC1)NC(=O)[C@H](C)NC(=O)[C@H](Cc1ccccc1)NC(=O)OC(C)(C)C)C(=O)NCc1cnc(C)nc1N,
0.0054 µM,3.9 µM,1.4 µM,CC[C@H](C)[C@H](NC(=O)[C@@H](C[C@H](O)[C@H](CC(C)C)NC(=O)CNC(=O)[C@H](Cc1ccccc1)NC(=O)OC(C)(C)C)C(C)C)C(=O)NCc1cnc(C)nc1N,
0.0025 µM,13 µM,38.5 µM,CC[C@H](C)[C@H](NC(=O)C[C@H](O)[C@@H](CC1CCCCC1)NC(=O)CNC(=O)[C@@H](Cc1ccccc1)NC(=O)OC(C)(C)C)C(=O)NCc1cnc(C)nc1N,
0.24 µM,> 10 µM,> 10 µM,CC[C@H](C)[C@H](NC(=O)C[C@H](O)[C@H](CC1CCCCC1)NC(=O)CS(=O)(=O)CC(=O)[C@H](Cc1ccccc1)NC(=O)OC(C)(C)C)C(=O)NCc1cnc(C)nc1N,
0.0028 µM,6.5 µM,40 µM,CC[C@H](C)[C@H](NC(=O)C[C@H](O)[C@@H](CC1CCCCC1)NC(=O)CNC(=O)[C@@H](Cc1ccccc1)NC(=O)OC(C)(C)C)C(=O)NCc1cccnc1,
0.0015 µM,7.9 µM,18.5 µM,CC[C@H](C)[C@H](NC(=O)C[C@H](O)[C@@H](CC1CCCCC1)NC(=O)CCNC(=O)[C@@H](Cc1ccccc1)NC(=O)OC(C)(C)C)C(=O)NCc1cnc(C)nc1N,logP [2]: 2.88; Change [3]: -21.6%; Change [4]: -25.1%
0.00028 µM,> 10 µM,> 10 µM,CC[C@H](C)[C@H](NC(=O)C[C@H](O)[C@H](CC1CCCCC1)NC(=O)CCNC(=O)[C@H](Cc1ccccc1)NC(=O)N1CCOCC1)C(=O)NCc1cnc(C)nc1N,
0.00058 µM,10 µM,> 10 µM,CC[C@H](C)[C@H](NC(=O)C[C@H](O)[C@H](CC1CCCCC1)NC(=O)CCNC(=O)[C@H](Cc1ccccc1)NC(=O)N1CCC(N(C)C)CC1)C(=O)NCc1cnc(C)nc1N,
0.0041 µM,4.7 µM,0.83 µM,CC[C@H](C)[C@H](NC(=O)[C@@H](C[C@H](O)[C@H](CC(C)C)NC(=O)CCNC(=O)[C@H](Cc1ccccc1)NC(=O)OC(C)(C)C)C(C)C)C(=O)NCc1cnc(C)nc1N,
0.0055 µM,73 µM,> 100 µM,CC[C@H](C)[C@H](NC(=O)C[C@H](O)[C@H](CC1CCCCC1)NC(=O)CSC[C@@H](O)[C@H](Cc1ccccc1)NC(=O)OC(C)(C)C)C(=O)NCc1cnc(C)nc1N,
,8 µM,12 µM,CC[C@H](C)[C@H](NC(=O)[C@@H](C[C@H](O)[C@H](CC(C)C)NC(=O)CCC(=O)[C@H](Cc1ccccc1)NC(=O)OC(C)(C)C)C(C)C)C(=O)NCc1cnc(C)nc1N,IC50 (Renin [5]): 0.0051 µM
0.07 µM,> 10 µM,> 10 µM,CC[C@H](C)[C@H](NC(=O)C[C@H](O)[C@H](CC1CCCCC1)NC(=O)C[S+]([O-])CC(=O)[C@H](Cc1ccccc1)NC(=O)OC(C)(C)C)C(=O)NCc1cnc(C)nc1N (stereo partly drawn),
0.0063 µM,> 100 µM,> 100 µM,CC[C@H](C)[C@H](NC(=O)C[C@H](O)[C@H](CC1CCCCC1)NC(=O)CSC[C@H](O)[C@H](Cc1ccccc1)NC(=O)OC(C)(C)C)C(=O)NCc1cnc(C)nc1N,
0.0045 µM,> 10 µM,> 10 µM,CC[C@H](C)[C@H](NC(=O)C[C@H](O)[C@H](CC1CCCCC1)NC(=O)CCNC(=O)[C@H](Cc1ccccc1)NC(=O)CCCCCN)C(=O)NCc1cnc(C)nc1N,
0.0018 µM,> 10 µM,> 10 µM,CC[C@H](C)[C@H](NC(=O)C[C@H](O)[C@H](CC1CCCCC1)NC(=O)CCNC(=O)[C@@H](Cc1ccccc1)NC(=O)CC(C)(C)N)C(=O)NCc1cnc(C)nc1N,
0.0285 µM,3.2 µM,> 10 µM,CC[C@H](C)[C@H](NC(=O)C[C@H](O)[C@@H](CC1CCCCC1)NC(=O)CCCNC(=O)[C@@H](Cc1ccccc1)NC(=O)OC(C)(C)C)C(=O)NCc1cnc(C)nc1N,
0.00115 µM,> 10 µM,> 10 µM,CC[C@H](C)[C@H](NC(=O)C[C@H](O)[C@H](CC1CCCCC1)NC(=O)CCNC(=O)[C@@H](Cc1ccccc1)NC(=O)N1CCC(C(=O)O)CC1)C(=O)NCc1cnc(C)nc1N,
0.0012 µM,> 10 µM,10 µM,CC[C@H](C)[C@H](NC(=O)C[C@H](O)[C@H](CC1CCCCC1)NC(=O)CC[C@@H](O)[C@H](Cc1ccccc1)NC(=O)OC(C)(C)C)C(=O)NCc1cnc(C)nc1N,
0.0029 µM,5.8 µM,> 10 µM,CC[C@H](C)[C@H](NC(=O)C[C@H](O)[C@H](Cc1ccccc1)NC(=O)[C@H](Cc1c[nH]cn1)NC(=O)[C@H](Cc1ccccc1)NC(=O)OC(C)(C)C)C(=O)NCc1cccnc1,
0.0054 µM,8.8 µM,6 µM,CC[C@H](C)[C@H](NC(=O)[C@@H](C[C@H](O)[C@H](CC(C)C)NC(=O)CSCC(=O)[C@H](Cc1ccccc1)NC(=O)OC(C)(C)C)C(C)C)C(=O)NCc1cnc(C)nc1N,
,28 µM,53 µM,CC[C@H](C)[C@H](NC(=O)C[C@H](O)[C@H](CC1CCCCC1)NC(=O)CSCC(=O)[C@H](Cc1ccccc1)NC(=O)OC(C)(C)C)C(=O)NCc1cnc(C)nc1N,IC50 (Renin [5]): 0.0021 µM
0.0042 µM,> 10 µM,> 10 µM,CC[C@H](C)[C@H](NC(=O)C[C@H](O)[C@H](CC1CCCCC1)NC(=O)CC[C@H](O)[C@H](Cc1ccccc1)NC(=O)OC(C)(C)C)C(=O)NCc1cnc(C)nc1N,
0.00041 µM,3.15 µM,4.2 µM,CCOC(=O)C1CCN(C(=O)N[C@@H](Cc2ccccc2)C(=O)NCCC(=O)N[C@@H](CC2CCCCC2)[C@@H](O)CC(=O)N[C@H](C(=O)NCc2cnc(C)nc2N)[C@@H](C)CC)CC1,
0.0085 µM,> 10 µM,> 10 µM,CC[C@H](C)[C@H](NC(=O)C[C@H](O)[C@H](CC1CCCCC1)NC(=O)CCC(=O)[C@H](Cc1ccccc1)NC(=O)OC(C)(C)C)C(=O)NCc1cnc(C)nc1N,
0.008 µM,> 10 µM,> 10 µM,CC[C@H](C)[C@H](NC(=O)C[C@H](O)[C@H](CC1CCCCC1)NC(=O)CCNC(=O)[C@H](Cc1ccccc1)NC(=O)CCC[N+](C)(C)C)C(=O)NCc1cnc(C)nc1N.[Cl-],logP [2]: 1.53; Change [3]: -78.3%; Change [4]: -83.2%; Change [6]: -10.6%; Duration [7]: > 130 min
0.00065 µM,5.9 µM,> 10 µM,CC[C@H](C)[C@H](NC(=O)C[C@H](O)[C@H](CC1CCCCC1)NC(=O)CCNC(=O)[C@H](Cc1ccccc1)NC(=O)N1CCC(NC(=O)OC(C)(C)C)CC1)C(=O)NCc1cnc(C)nc1N,
0.00076 µM,8.5 µM,> 10 µM,CC[C@H](C)[C@H](NC(=O)C[C@H](O)[C@H](CC1CCCCC1)NC(=O)CCNC(=O)[C@H](Cc1ccccc1)NC(=O)N1CCC(N)CC1)C(=O)NCc1cnc(C)nc1N.Cl.Cl,logP [2]: 1.83; Change [3]: -89.3%; Change [4]: -90.5%; Change [6]: -24.7%; Duration [7]: >180 min
0.0195 µM,> 10 µM,> 10 µM,CC[C@H](C)[C@H](NC(=O)C[C@H](O)[C@H](CC1CCCCC1)NC(=O)CCNC(=O)[C@@H](N)Cc1ccccc1)C(=O)NCc1cnc(C)nc1N,
,,,CC[C@H](C)[C@H](NC(=O)[C@@H](C[C@H](O)[C@H](CC(C)C)NC(=O)[C@H](Cc1c[nH]cn1)NC(=O)[C@H](Cc1ccccc1)NC(=O)OC(C)(C)C)C(C)C)C(=O)N[C@@H](Cc1c[nH]cn1)C(=O)O (Boc-FH[X1]IH-OH),IC50 (Renin [8]): 0.0024 µM

# Reference: ChEMBL document CHEMBL1125795, “Substrate analogue renin inhibitors containing replacements of histidine in P2 or isosteres of the amide bond between P3 and P2 sites” (J Med Chem, 1991)
